Rtt109 Vps75: blocks Candida albicans Rtt109/Vps75 acetyltransferase activity | Q5AAJ8 | purified Rtt109/Vps75, ThioGlo CoA-SH fluorescence, 4 h | inhibition, % at 34.9 µM | actives 0.16% (n = 330,000);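 active = inhibition of at least 50% in every replicate; inconclusive = best replicate reaches 50% inhibition but some replicates fall short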
FAS TE block: blocks the thioesterase domain of human fatty acid synthase; inhibition, % at 15 µM; recombinant FAS-TE, OMFH fluorogenic substrate, fluorescence endpoint; P49327; actives 0.67% (n = 360,000);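 active = compounds whose normalised, plate-corrected inhibition of enzyme fluorescence in the single-dose primary screen is 50% or more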;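 note: 0% = DMSO with enzyme and 100% = substrate without enzyme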
PfM18AAP inh: blocks P. falciparum M18 aspartyl aminopeptidase. recombinant PfM18AAP, H-Glu-NHMec fluorogenic cleavage. inhibition, % at 7.35 µM. actives 1.2% (n = 290,000);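 active = inhibition above the campaign mean inhibition over all tested compounds plus 3 SD, cut at about 28% in these data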;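 note: 0% = plate median of test compound wells and 100% = 2 mM ZnCl2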
UCH37 DUB inh: inhibitors of human deubiquitinating enzyme UCH37 | Q9Y5K5 | purified proteasome/UCH37, Ub-AMC cleavage fluorescence | inhibition, % (concentration not given with the values) | actives 0.33% (n = 330,000) | AID 588478;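 active = mean inhibition over replicate wells above about 20%, limit read from the data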;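 note: 0% = compound-free wells with enzyme and 100% = wells lacking proteasome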
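Material: human UCH37 enzyme supplied as purified proteasome complex / Amount: 0.15 nM proteasome as dispensed / Buffer or medium: pH 7.4 Tris-HCl (50 mM) with ovalbumin, ATP-MgCl2, DTT / Times: preincubation 30 min, reaction 25 min, room temperature / Technique: AMC fluorescence from Ub-AMC cleavage, excitation 355 nm, emission 460 nm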
HDAC3 inh: human HDAC3 inhibition; O15379; recombinant HDAC3, fluorogenic peptide/trypsin coupled, fluorescence; inhibition, % at 8.3 µM; actives 0.15% (n = 320,000); AID 2718; in the data active = inhibition above about 26%, passing the limit was not always enough; inconclusive = no clear call, values can overlap the other calls
Target sequence (O15379 whole entry, looked up): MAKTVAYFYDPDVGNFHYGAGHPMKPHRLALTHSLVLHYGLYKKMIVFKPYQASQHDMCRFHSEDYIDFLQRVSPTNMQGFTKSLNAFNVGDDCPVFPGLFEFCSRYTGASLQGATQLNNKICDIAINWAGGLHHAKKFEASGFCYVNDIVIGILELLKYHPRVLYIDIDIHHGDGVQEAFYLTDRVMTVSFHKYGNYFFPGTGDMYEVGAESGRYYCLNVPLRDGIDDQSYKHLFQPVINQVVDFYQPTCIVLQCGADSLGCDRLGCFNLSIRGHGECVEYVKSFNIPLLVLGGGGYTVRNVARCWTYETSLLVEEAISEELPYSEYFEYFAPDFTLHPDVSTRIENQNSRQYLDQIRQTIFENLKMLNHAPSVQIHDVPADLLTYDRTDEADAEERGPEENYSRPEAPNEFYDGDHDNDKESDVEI
ALR H2O2 inh: blocks human ALR sulfhydryl oxidase activity | inhibition, % (concentration not given with the values) | actives 3.8% (n = 290,000) | purified ALR, DTT oxidation, H2O2 HRP-luminol luminescence | P55789;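 active = mean replicate inhibition above about 79%, with every replicate also reaching it, limit read from the data; inconclusive = only one of the two criteria met; inactive = mean below limit and not every replicate reaching it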
Target sequence (P55789 whole entry, looked up): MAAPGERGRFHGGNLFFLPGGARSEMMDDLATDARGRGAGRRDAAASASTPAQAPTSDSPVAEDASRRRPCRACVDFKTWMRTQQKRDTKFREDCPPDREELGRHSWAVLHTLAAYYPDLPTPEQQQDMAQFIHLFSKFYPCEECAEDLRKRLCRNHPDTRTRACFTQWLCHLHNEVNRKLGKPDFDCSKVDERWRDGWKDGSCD
* marks the source's active call; other numbers are inactive results. Only some compounds are listed: those with a hit (about 4.6% of all), similar ones and a draw of the others.

What do the screens show for `Cc1cc(N2C(=O)C(O)=C(C(=O)c3ccco3)C2c2cccc(O)c2)no1` (centres undefined)?
Rtt109 Vps75: -3; FAS TE block: -9; PfM18AAP inh: 17; UCH37 DUB inh: 8; HDAC3 inh: 2; ALR H2O2 inh: -4

How did COC(=O)NCC(c1ccco1)N1CCN(c2ccc(F)cc2)CC1 (centres undefined) do in these assays?
Rtt109 Vps75: -5; FAS TE block: -5; PfM18AAP inh: 13; UCH37 DUB inh: 5; HDAC3 inh: 4; ALR H2O2 inh: 92*

How did O=C(C=Cc1ccco1)c1ccco1 do in these assays?
Rtt109 Vps75: -1; FAS TE block: -5; UCH37 DUB inh: -28

Results for COc1ccccc1N1CCN(C(=O)CSc2ccccc2)CC1 ?
Rtt109 Vps75: 0; FAS TE block: 2; PfM18AAP inh: 5; UCH37 DUB inh: 3; HDAC3 inh: 1; ALR H2O2 inh: 99*

Results for COc1ccc(/C=N/NC(=O)c2ccncc2)cc1CN1CCN(c2ccc(F)cc2)CC1 ?
Rtt109 Vps75: 9; FAS TE block: 5; PfM18AAP inh: -7; HDAC3 inh: 4; ALR H2O2 inh: 99*

Results for O=C(NN=Cc1ccccn1)c1cccc(NC(=O)c2ccccc2Cl)c1 ?
UCH37 DUB inh: 2

How did C=CCOc1ccccc1C=NNC(=O)Cc1ccccc1 do in these assays?
UCH37 DUB inh: 2

How did COc1ccc(-c2cnc(N)nc2-c2ccc(OCc3ccccc3)cc2O)cc1 do in these assays?
Rtt109 Vps75: -9; FAS TE block: 27; PfM18AAP inh: -3; UCH37 DUB inh: 0; HDAC3 inh: 16; ALR H2O2 inh: -26

Results for CC(=O)NC(=S)Nc1ccccc1N1CCCCC1 ?
FAS TE block: 4; PfM18AAP inh: 2; UCH37 DUB inh: 4; HDAC3 inh: 3; ALR H2O2 inh: 20

What do the screens show for `CCOc1ccccc1-c1c2cc(O)c(=O)cc-2oc2cc(O)c(O)cc12`?
Rtt109 Vps75: 6; FAS TE block: -161; PfM18AAP inh: 30*; UCH37 DUB inh: 16

How did Cc1cc(C=NNC(=O)c2c(Br)cnn2C)c(C)n1-c1cccc(Br)c1 do in these assays?
UCH37 DUB inh: 1

What do the screens show for `CCCC(c1nnnn1Cc1ccco1)N1CCN(c2ccccc2)CC1` (centres undefined)?
Rtt109 Vps75: -6; FAS TE block: -3; PfM18AAP inh: -7; UCH37 DUB inh: 5; HDAC3 inh: 5; ALR H2O2 inh: 88*

Results for Cc1cc(NC(=O)c2ccco2)sc1C ?
Rtt109 Vps75: 4; FAS TE block: -5; UCH37 DUB inh: 4; HDAC3 inh: 8; ALR H2O2 inh: 98*

What do the screens show for `CNc1c(N)c(=O)oc2ccccc12`?
Rtt109 Vps75: 2; FAS TE block: 0; PfM18AAP inh: 7; UCH37 DUB inh: 3; HDAC3 inh: 0; ALR H2O2 inh: 93*

How did CN1/C(=C/C2CC(=O)NC2=O)C(C)(C)c2ccccc21 (centres undefined) do in these assays?
Rtt109 Vps75: -11; FAS TE block: -9; PfM18AAP inh: 2; UCH37 DUB inh: 5; HDAC3 inh: 0; ALR H2O2 inh: 98*

How did Cc1cc(NC(=O)CSc2nc(C)c(C)n2CC(C)C)no1 do in these assays?
Rtt109 Vps75: 7; FAS TE block: -3; UCH37 DUB inh: 2; HDAC3 inh: 3; ALR H2O2 inh: 93*

What do the screens show for `Cc1ccccc1CN(c1ccc(C(=O)NCc2cccnc2)cc1)S(C)(=O)=O`?
Rtt109 Vps75: -15; FAS TE block: -4; PfM18AAP inh: -3; UCH37 DUB inh: -1; HDAC3 inh: 4; ALR H2O2 inh: 96*

Results for COc1cc(-c2nc(C(=O)NCC3CCCO3)cc3c2[nH]c2ccccc23)cc(OC)c1OC (centres undefined) ?
Rtt109 Vps75: 0; FAS TE block: 18; PfM18AAP inh: 6; UCH37 DUB inh: -50; HDAC3 inh: -3; ALR H2O2 inh: 99*

What do the screens show for `CC1Cc2cc(S(=O)(=O)N3CCC(C(=O)N(C)Cc4ccco4)CC3)ccc2N1C(=O)C1CCC1` (centres undefined)?
Rtt109 Vps75: 50*; FAS TE block: 17; PfM18AAP inh: 6; UCH37 DUB inh: 0; HDAC3 inh: 2; ALR H2O2 inh: -3

What do the screens show for `CCOC(=O)C1=C(C)NC(=S)NC1c1ccc(-c2ccc(Cl)cc2)o1` (centres undefined)?
Rtt109 Vps75: -3; FAS TE block: 16; PfM18AAP inh: 16; UCH37 DUB inh: 0; HDAC3 inh: 0; ALR H2O2 inh: 4

How did NC(=NO)c1cccn1Cc1ccccc1[N+](=O)[O-] do in these assays?
UCH37 DUB inh: 1

What do the screens show for `On1ccccc1=S`?
Rtt109 Vps75: inconclusive; FAS TE block: -5; HDAC3 inh: 8; ALR H2O2 inh: 92*

Results for Clc1ccccc1C1SCC2Nc3ccccc3CN21 (centres undefined) ?
Rtt109 Vps75: 0; FAS TE block: 7; PfM18AAP inh: 5; UCH37 DUB inh: 0; HDAC3 inh: 1; ALR H2O2 inh: 98*

Results for O=C(/C=C/c1ccco1)Nc1cccc(C(=O)Nc2ccccc2C(=O)O)c1 ?
Rtt109 Vps75: 0; FAS TE block: 2; PfM18AAP inh: -21; UCH37 DUB inh: 6; HDAC3 inh: 3; ALR H2O2 inh: 95*

Results for O=C1NC(=O)/C(=C/c2ccc(O)cc2)S1 ?
Rtt109 Vps75: 14; FAS TE block: -7; PfM18AAP inh: 1; UCH37 DUB inh: 4; HDAC3 inh: 8; ALR H2O2 inh: 99*

How did COc1ccc(N2CCN(C(CNS(C)(=O)=O)c3ccco3)CC2)cc1 (centres undefined) do in these assays?
FAS TE block: -13; PfM18AAP inh: -7; UCH37 DUB inh: 0; HDAC3 inh: 3; ALR H2O2 inh: 92*

How did Cc1ccc(NC(=S)NCc2ccccn2)cc1 do in these assays?
Rtt109 Vps75: 4; FAS TE block: -6; PfM18AAP inh: 15; UCH37 DUB inh: 1; HDAC3 inh: -2; ALR H2O2 inh: 38

What do the screens show for `Cc1noc(C)c1CSCC(=O)Nc1cc(C(F)(F)F)ccc1N1CCOCC1`?
Rtt109 Vps75: 6; FAS TE block: 8; UCH37 DUB inh: 1; HDAC3 inh: -2; ALR H2O2 inh: -3

What do the screens show for `CC(=O)Nc1sc2c(c1C#N)CCCC2`?
Rtt109 Vps75: 1; FAS TE block: -6; PfM18AAP inh: -4; UCH37 DUB inh: 0; HDAC3 inh: 1

Results for Cc1ccc(Sc2ncccc2C(=O)NCc2cc([N+](=O)[O-])ccc2O)cc1C ?
Rtt109 Vps75: 13; FAS TE block: -1; PfM18AAP inh: 3; UCH37 DUB inh: 8; HDAC3 inh: 6; ALR H2O2 inh: 89*

Results for CCN(CC)c1ccc(C=NN2CC(=O)NC2=S)cc1 ?
UCH37 DUB inh: -2

How did CN(Cc1c(C(=O)NN=Cc2ccc(O)cc2)nnn1-c1nonc1N)C1CCCCC1 do in these assays?
UCH37 DUB inh: 5

Bioassay records: PubChem, several laboratories
